Rows were chosen to be rich in hits. Some 0.6% of all compounds tested hit in one or more screens of this group.
GSK3A inh – blockers of GSK3A enzyme activity – biochemical, luminescence, cell-free homogeneous, HTS, primary screen; hit rate 0.1% among 320,000; AID 2650, 2010; GSK-3 alpha kinase, ADP-Glo luminescence, 60 min; Glycogen synthase kinase-3 alpha (Homo sapiens), P49840; inhibition, % at 10 µM;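 active means more than half of replicates show inhibition above 20%; inconclusive means some but at most half of replicates above 20% inhibition; inactive means no replicate shows inhibition above 20%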;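 further: GST-tagged GSK-3 alpha with peptide substrate and 25 µM ATP; 0% = DMSO neutral wells and 100% = GW8510 positive control wells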
GSK3beta inhib – human GSK3beta kinase inhibitors, primary screen, biochemical, cell-free homogeneous, HTS | activity score (negative = inhibition), % at 10 µM | AID 2097, 2009 | hit rate 0.038% among 300,000 | GST-GSK3beta kinase, ADP-Glo luminescence, 60 min; stronger effect = lower value;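 active means more than half of replicate wells score below -50%, meaning over 50% inhibition versus plate controls; inconclusive means some replicates but at most half score below -50%; inactive means no replicate scores below -50%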;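 further: 0% = median DMSO wells and -100% = median GW8510 positive control wells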
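test system = GST-tagged human GSK3beta kinase, cell-free | reagent = 25 µM ATP with peptide substrate | dosing = one dose of 10 µM per compound | schedule = 60 min reaction, RT | detection = luminescent ADP-Glo measurement of ADP formed | control set = DMSO neutral wells and GW8510 at 20 µM as positive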
STK33 kinase inh – inhibitors of purified STK33 kinase, primary screen, biochemical, ADP-Glo luminescence, homogeneous, cell-free | inhibition, % at 10 µM | Serine/threonine-protein kinase 33 (Homo sapiens), Q9BYT3 | MBP phosphorylation | hit rate 0.073% among 320,000;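 active means inhibition at or above 25%, using the most active replicate where run in duplicate; inactive means inhibition below 25%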
Target sequence (Q9BYT3 whole entry, looked up): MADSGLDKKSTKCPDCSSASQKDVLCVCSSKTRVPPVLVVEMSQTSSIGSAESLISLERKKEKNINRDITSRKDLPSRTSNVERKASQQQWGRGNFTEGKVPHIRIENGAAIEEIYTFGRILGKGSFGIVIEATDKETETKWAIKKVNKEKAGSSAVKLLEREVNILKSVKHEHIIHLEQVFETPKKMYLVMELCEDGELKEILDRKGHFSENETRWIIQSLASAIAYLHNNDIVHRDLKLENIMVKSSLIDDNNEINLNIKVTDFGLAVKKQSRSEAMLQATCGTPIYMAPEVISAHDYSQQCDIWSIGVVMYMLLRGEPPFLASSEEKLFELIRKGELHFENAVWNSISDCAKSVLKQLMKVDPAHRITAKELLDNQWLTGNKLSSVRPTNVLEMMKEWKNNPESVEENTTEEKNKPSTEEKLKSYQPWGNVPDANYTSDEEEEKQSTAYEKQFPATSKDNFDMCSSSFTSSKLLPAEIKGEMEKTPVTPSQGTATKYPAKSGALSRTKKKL
Efflux pump mplx – inhibitors of Candida efflux pumps in yeast, primary screen, S. cerevisiae, Nile Red, multiplex; S. cerevisiae Candida pump triplex; inhibition, % at 10 µM; hit rate 0.44% among 330,000; AID 485275, 2010;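 active means plate passing quality check with inhibition over a set limit, or well fluorescence over plate mean plus 4 SD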;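 further: Nile Red retained in pooled yeast measured as flow cytometry median fluorescence; 0% = buffer negative control and 100% = Enniatin B positive control; higher means more Nile Red kept so more efflux inhibition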
PolyA inh – polyadenylation inhibitors in yeast reporter cells, primary screen, luminescence, S. cerevisiae | S. cerevisiae SKY197-pL101 polyadenylation reporter, beta-gal luminescence; efflux-impaired pdr1/pdr3 knockout yeast; score 100 = 6 SD above DMSO | activity score, % at 12 µM | hit rate 0.02% among 300,000 | AID 1875, 2009;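 active means lowest replicate activity score at least 50, where 100 means six control SD above control mean; inconclusive means lowest score under 50 but half or more replicates reach 50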;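 further: yeast exposed to compound for 9 h at 30 °C; higher score means more reporter readthrough which indicates perturbed polyadenylation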
The depositor's hits bear a star; ? = inconclusive; . = no result shown.

SMILES	GSK3A inh	GSK3beta inhib	STK33 kinase inh	Efflux pump mplx	PolyA inh
O=C1/C(=C\c2cc(Br)cc(Br)c2O)SC(=S)N1Cc1ccccc1	-1	-4	-1	1.5*	-9
Nc1nc(NCC2CCCO2)nc(NCC2CCCO2)c1[N+](=O)[O-] (stereo not drawn)	52*	0	0	0	3
COc1ccc2occ(C(=O)c3coc4ccc(O)c(CN(C)C)c34)c2c1	85*	-68*	4	0	7
Cc1ccc(-c2ccc(C#N)c(=O)n2CC(=O)N(C)C)cc1	-1	-2	-1	0	-2
Nc1nc(NCCCN2CCOCC2)nc(Nc2ccc(Cl)cc2)c1[N+](=O)[O-]	57*	-27	1	0	-6
Fc1ccc(CSc2nnc(-c3ccncc3)o2)cc1	13	-54*	1	0	12
O=C(NC(=S)Nc1ccc(O)cc1)c1cncc(Br)c1	0	-2	2	0	7
Cc1cc(Cl)ccc1C(=O)C1CCCN(C(=O)c2snnc2C)C1 (stereo not drawn)	-4	-3	-2	0	55*
Cc1ccc(C(=O)c2ccc(C)cc2)cc1	.	1	.	0	8
Cc1ccc(C(=O)NC(O)C(Cl)Cl)cc1 (stereo not drawn)	-5	4	0	0	10
O=C(Oc1ccccc1)c1ccc(NC(=O)c2ccco2)cc1	0	4	0	0	-4
COc1cc(/C=N/NC(=O)c2sc(N)c(C#N)c2C)ccc1O	65*	-45	9	0	13
O=C(COc1cccc([N+](=O)[O-])c1)NN1C(=O)c2ccccc2C1=O	-2	1	0	0	-7
Cc1ccc(-c2cc(C(=O)NCCc3ccc(S(N)(=O)=O)cc3)c3ccccc3n2)cc1	-5	0	-2	0	22
O=C(Nc1cccc(-c2cn3cccnc3n2)c1)c1ccc(Br)o1	0	4	32*	1	-5
CN(C)c1nc(N(C)C)n(C(=O)c2cccs2)n1	2	2	-1	0	9
Cc1noc(C)c1COc1ccccc1C(=O)N1CCN(c2cccc(Cl)c2)CC1	-1	.	1	0	.
Cc1cc(C(C#N)c2ccccc2F)n2ncnc2n1 (stereo not drawn)	55*	0	-1	0	26
Cn1c(=O)c(C(=O)NNC(=O)c2ccccc2Cl)c(O)c2ccccc21	-1	2	-1	0	88*
C=CCNC(=O)[C@H]1N2C(=O)c3ccccc3C2SC1(C)C (stereo partly drawn)	0	2	-3	0	13
Clc1ccc(SCc2cc(N3CCOCC3)nc(-c3ccccn3)n2)cc1	0	-3	0	0	10
CC(C)N1C(=O)c2ccccc2N(Cc2ccccc2)S1(=O)=O	0	5	0	0	-4
CCOC(=O)C1C(=O)C=C(c2ccc(C)cc2)CC1c1ccccc1 (stereo not drawn)	-1	-1	-1	0	-5
Cc1noc(NS(=O)(=O)c2ccc(NC(=O)c3cccc(S(=O)(=O)Nc4ccccc4F)c3)cc2)c1C	-5	.	0	0	.
CCOc1ccc(-c2ccc(SC)nn2)cc1	20	-15	31*	0	1
SMILES	GSK3A inh	GSK3beta inhib	STK33 kinase inh	Efflux pump mplx	PolyA inh
CC(NC(=O)c1ccc(Br)cc1)c1ccccc1 (stereo not drawn)	1	-1	-1	0	70*
CC(NC(=O)c1ccc(Br)cc1Br)c1ccccc1 (stereo not drawn)	-3	-3	-2	0	62*
COc1cc(/C=N/N=C2/C(=O)Nc3ccccc32)ccc1O	6	1	38*	0	7
O=C(C1CC1)N1CCN(c2ccc(O)cc2)CC1	0	.	-1	0	0
N#Cc1ccc(COC(=O)c2ccccn2)cc1	3	1	-1	0	26
NCc1cccc(CNc2ccc([N+](=O)[O-])cc2C(N)=O)c1	84*	.	1	0	.
Cc1cc(Cl)ccc1C(=O)C1CCCN(C(=O)c2cccnc2C)C1 (stereo not drawn)	-3	0	2	0	0
CCCN(CCC)Cc1c(C(=O)N/N=C/c2ccncc2)nnn1-c1nonc1N	74*	-45	0	0	13
COc1ccc(-c2ncncc2-c2ccc(OC)c(OC)c2)c(O)c1	52*	3	0	0	-6
Nc1nc(Nc2cccc(Cl)c2)nc(NCCO)c1[N+](=O)[O-]	73*	-50*	9	0	1
CC1CCc2c(sc3nn[nH]c(=O)c23)C1 (stereo not drawn)	52*	-28	3	0	6
O=C(NNC(=S)NC1CC2C=CC1C2)c1cccnc1 (stereo not drawn)	-1	1	1	0	66*
CCC(C)Sc1cccc(-c2nc3cc(C)ccn3c2NC2CCCCC2)c1 (stereo not drawn)	.	.	.	0	.
CN1/C(=C/C2CC(=O)NC2=O)C(C)(C)c2ccccc21 (stereo not drawn)	65*	.	2	0	.
CCn1c2ccc(/C(C)=N\O)cc2c2cc(/C(C)=N\O)ccc21	2	1	37*	0	4
O=C(NCCCO)c1cc2c([nH]c3ccccc32)c(-c2ccccc2)n1	1	2	29*	0	-4
CN(C)CCNc1nc2c(c(=O)[nH]c(=O)n2C)n1CCOc1ccccc1	-1	4	0	0	5
COc1cc2c(ccc3cc(OC)c(OC)c(O)c32)cc1O	38	0	35*	0	1
CN1CCCNc2nc3ccccc3nc21	0	-5	-3	0	6
COC(=O)c1ccc(Cl)cc1NC(=O)/C=C/c1ccc(C)o1	1	2	-2	0	-9
CCCC1=C(C(=O)OCC)C(c2cccs2)n2ncnc2N1 (stereo not drawn)	61*	-42	-1	0	-19
C/C=C/Cn1c(SCc2ccc(Cl)cc2)nc2c1c(=O)[nH]c(=O)n2C	2	-2	29*	1	-4
Nc1nc(SCc2cccc([N+](=O)[O-])c2)n[nH]1	-3	0	-1	0	4
N#C/C(=C\c1ccc(-c2nc3ccccc3s2)o1)C(N)=O	0	5	-2	0	6
